Values after ≈ are worked out from the molar mass of the structure shown. Values joined by “and” are separate entries in the source; they are usually repeats but may differ in a detail not shown here. Identical values can stand only once.
Experiments:
Type in all cases: functional
[1] = test system: Vesicular stomatitis virus; assay: Evaluated for the minimum inhibitory concentration (MIC) in primary rabbit kidney (PRK), by 50% upon preincubation in medium containing 10% fetal calf serum at 37 degree Celsius for 24 hr against vesicular stomatitis virus
Summary of the method: (§1)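 Compounds were preincubated in medium with 10% fetal calf serum for 24 h at 37 °C before addition to the cells. Confluent primary rabbit kidney monolayers were infected with 100 CCID50 of virus and adsorbed for 1 h. Residual virus was removed and cells were incubated with varying compound concentrations. The endpoint was 50% reduction of cytopathogenicity, read when infected controls reached full CPE.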

Vaccinia virus [2] = assay: Evaluated for the minimum inhibitory concentration (MIC) in primary rabbit kidney (PRK) by 50% against Vaccinia virus; settings: Orthopoxvirus vaccinia
Summary of the method: (§2)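 Confluent primary rabbit kidney cell monolayers were infected with 100 CCID50 of virus. After 1 h adsorption, residual virus was removed and cells were incubated with serial compound concentrations. Cytopathogenicity was scored once it reached completion in untreated infected controls. The endpoint was the concentration reducing virus-induced cytopathogenicity by 50%.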

Human alphaherpesvirus 1 [3] = assay: Evaluated for the minimum inhibitory concentration (MIC) in primary rabbit kidney (PRK) by 50% against TK- herpes simplex virus type 1 (TK- HSV-1) with strain VMW 1837; summary of the method: as §2
Mus musculus [4] = assay: Topical treatment of intracutaneous TK- herpes simplex virus type 1 of strain VMW 1837 infection of Nu/nu mice for mean day of appearance of skin lesions and/or paralysis of the hind legs at 3% concentration (v/v in DMSO)
Summary of the method: (§3)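 Inocula were TK⁻ HSV-1 at 10⁶ CCID50/0.05 mL or HSV-1 KOS at 10^4.7 PFU/0.05 mL. Test formulations in DMSO were applied topically four times daily for 5 days, starting at infection. Skin lesions, hind-leg paralysis and death were recorded daily for 28 (KOS) or 49 (TK⁻) days, with five mice per group.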

Human alphaherpesvirus 1 [5] = assay: Evaluated for the minimum inhibitory concentration (MIC) in primary rabbit kidney (PRK) by 50% against herpes simplex virus type-1 (HSV-1) with strains KOS
Summary of the method: (§4)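 Confluent primary rabbit kidney cell cultures infected with 100 CCID50 virus; after 1 h adsorption residual virus removed and cells incubated with varying compound concentrations. Cytopathogenicity scored when complete in infected untreated controls; MIC = concentration reducing virus-induced cytopathogenicity by 50%. Compounds tested as such or after preincubation in medium with 10% fetal calf serum, 24 h, 37 °C.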

Mus musculus [6] = assay: Topical treatment of intracutaneous TK- herpes simplex virus type 1 of strain VMW 1837 infection of Nu/nu mice for mean day of appearance of skin lesions and/or paralysis of the hind legs at 0.3% concentration (v/v in DMSO); summary of the method: as §3
Human alphaherpesvirus 1 [7] = assay: (§5) Evaluated for the minimum inhibitory concentration (MIC) in primary rabbit kidney (PRK), by 50% upon preincubation in medium containing 10% fetal calf serum at 37 degree Celsius for 24 hr against TK- herpes simplex virus type 1 (TK- HSV-1) with s; summary of the method: as §1
Human alphaherpesvirus 1 [8] = assay: Evaluated for the minimum inhibitory concentration (MIC) in primary rabbit kidney (PRK) by 50% against herpes simplex virus type-1 (HSV-1) with strains F; summary of the method: as §4
Human alphaherpesvirus 1 [9] = assay: as §5; summary of the method: as §1; remark: listed apart in the source
Human alphaherpesvirus 1 [10] = assay: Evaluated for the minimum inhibitory concentration (MIC) in primary rabbit kidney (PRK) by 50% against herpes simplex virus type-1 (HSV-1) with strains McIntyre; summary of the method: as §4
Human alphaherpesvirus 1 [11] = assay: Evaluated for the minimum inhibitory concentration (MIC) in primary rabbit kidney (PRK) by 50% upon preincubation in medium containing 10% fetal calf serum at 37 degree Celsius for 24 hr against herpes simplex virus type-1 (HSV-1) with strain F; summary of the method: as §1
Human alphaherpesvirus 2 [12] = assay: Evaluated for the minimum inhibitory concentration (MIC) in primary rabbit kidney (PRK), by 50% upon pre-incubation in medium containing 10% fetal calf serum at 37 degree Centigrade for 24 hr against herpes simplex virus type-2 (HSV-2) with strains L; summary of the method: as §1
Human alphaherpesvirus 1 [13] = assay: Evaluated for the minimum inhibitory concentration (MIC) in primary rabbit kidney (PRK), by 50% against TK- herpes simplex virus type 1 (TK- HSV-1) with strain B2006; summary of the method: as §2
Mus musculus [14] = species: Mus musculus; assay: Mean time survival (MTS) of the mice at the end of 28 or 49 days.; summary of the method: as §3
[15] = test system: Vesicular stomatitis virus; assay: Evaluated for the minimum inhibitory concentration (MIC) in primary rabbit kidney (PRK) by 50% against Vesicular stomatitis virus; summary of the method: as §2
Human alphaherpesvirus 2 [16] = assay: Evaluated for the minimum inhibitory concentration (MIC) in primary rabbit kidney (PRK), by 50% upon preincubation in medium containing 10% fetal calf serum at 37 degree Celsius for 24 hr against herpes simplex virus type-2 (HSV-2) with strains G; summary of the method: as §1
Vaccinia virus [17] = assay: Evaluated for the minimum inhibitory concentration (MIC) in primary rabbit kidney (PRK), by 50% upon preincubation in medium containing 10% fetal calf serum at 37 degree Celsius for 24 hr against Vaccinia virus; settings: Orthopoxvirus vaccinia; summary of the method: as §1
Oryctolagus cuniculus = species: Oryctolagus cuniculus; assay: Evaluated for the minimum cytotoxic concentration (MCC) upon preincubation of rabbit kidney cells in medium containing 10% fetal calf serum at 37 degree Celsius for 24 hr
Summary of the method: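 Primary rabbit kidney cell cultures were exposed to compounds, some preincubated 24 h at 37 °C in medium with 10% fetal calf serum. The minimum cytotoxic concentration was the level causing a microscopically detectable change in normal cell morphology.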

Human alphaherpesvirus 1 [18] = assay: Evaluated for the minimum inhibitory concentration (MIC) in primary rabbit kidney (PRK), by 50% upon preincubation in medium containing 10% fetal calf serum at 37 degree Centigrade for 24 hr against herpes simplex virus type-1 (HSV-1) with strain Mc; summary of the method: as §1
Mus musculus [19] = assay: Topical treatment of intracutaneous TK- herpes simplex virus type 1 of strain VMW 1837 infection of Nu/nu mice for mean day of appearance of skin lesions and/or paralysis of the hind legs at 1% concentration (v/v in DMSO); summary of the method: as §3
Human alphaherpesvirus 2 [20] = assay: Evaluated for the minimum inhibitory concentration (MIC) in primary rabbit kidney (PRK), by 50% upon pre-incubation in medium containing 10% fetal calf serum at 37 degree Centigrade for 24 hr against herpes simplex virus type-2 (HSV-2) with strains 1; summary of the method: as §1
Human alphaherpesvirus 2 [21] = assay: Evaluated for the minimum inhibitory concentration (MIC) in primary rabbit kidney (PRK) by 50% against herpes simplex virus type-2 (HSV-2) with strains 196; summary of the method: as §4
Human alphaherpesvirus 2 [22] = assay: Evaluated for the minimum inhibitory concentration (MIC) in primary rabbit kidney (PRK) by 50% against herpes simplex virus type-2 (HSV-2) with strains Lyons; summary of the method: as §4
Human alphaherpesvirus 1 [23] = assay: Evaluated for the minimum inhibitory concentration (MIC) in primary rabbit kidney (PRK) by 50% upon preincubation in medium containing 10% fetal calf serum at 37 degree Celsius for 24 hr against herpes simplex virus type-1 (HSV-1) with strain KOS; summary of the method: as §1
Mus musculus [24] = assay: Topical treatment of intracutaneous HSV-1(KOS) herpes simplex virus type 1 infection of Nu/nu mice for mean day of appearance of skin lesions and/or paralysis of the hind legs at 3% concentration (v/v in DMSO); summary of the method: as §3
Human alphaherpesvirus 2 [25] = assay: Evaluated for the minimum inhibitory concentration (MIC) in primary rabbit kidney (PRK) by 50% against herpes simplex virus type-2 (HSV-2) with strains G; summary of the method: as §2
[26] = test system: Vesicular stomatitis virus; assay: Evaluated for the minimum inhibitory concentration (MIC) in primary rabbit kidney (PRK) by 50% against vesicular stomatitis virus; summary of the method: as §2
Mus musculus [27] = assay: Topical treatment of intracutaneous HSV-1(KOS) herpes simplex virus type 1 infection of Nu/nu mice for mean day of appearance of skin lesions and/or paralysis of the hind legs at 0.3% concentration (v/v in DMSO); summary of the method: as §3
Vaccinia virus [28] = assay: Evaluated for the minimum inhibitory concentration (MIC) in primary rabbit kidney (PRK) by 50% against vaccinia virus; settings: Orthopoxvirus vaccinia; summary of the method: as §2
Human alphaherpesvirus 1 [29] = assay: Evaluated for the minimum inhibitory concentration (MIC) in primary rabbit kidney (PRK) by 50% against TK- herpes simplex virus type 1 (TK- HSV-1) with strain B2006; summary of the method: as §2
Mus musculus [30] = assay: Topical treatment of intracutaneous HSV-1(KOS) herpes simplex virus type 1 infection of Nu/nu mice for mean day of appearance of skin lesions and/or paralysis of the hind legs at 1% concentration (v/v in DMSO); summary of the method: as §3
[31] = Oryctolagus cuniculus, kidney, read-out: MCC

## CS(=O)(=O)c1ccc(OP(=O)(OCCOCn2cnc3c(O)nc(N)nc32)OCCOCn2cnc3c(O)nc(N)nc32)cc1
[1]
  MIC: > 200 µg/mL
Vaccinia virus [2]
  MIC: > 200 µg/mL
Human alphaherpesvirus 1 [3]
  MIC: 70 µg/mL (≈ 105 µM)
Mus musculus [4]
  Mean day appearance of lesions: 29.7
Human alphaherpesvirus 1 [5]
  MIC: 0.7 µg/mL (≈ 1.05 µM)
Mus musculus [6]
  Mean day appearance of lesions: 17.6
Human alphaherpesvirus 1 [7]
  MIC: 150 µg/mL (≈ 225 µM)
Human alphaherpesvirus 1 [8]
  MIC: 0.7 µg/mL (≈ 1.05 µM)
Human alphaherpesvirus 1 [9]
  MIC: 40 µg/mL (≈ 60 µM)
Human alphaherpesvirus 1 [10]
  MIC: 1 µg/mL (≈ 1.5 µM)
Human alphaherpesvirus 1 [11]
  MIC: 0.4 µg/mL (≈ 0.6 µM)
Human alphaherpesvirus 2 [12]
  MIC: 0.4 µg/mL (≈ 0.6 µM)
Human alphaherpesvirus 1 [13]
  MIC: 150 µg/mL (≈ 225 µM)
Mus musculus [14]
  MTS: 40.2 days and 40.6 days and 33.4 days
[15]
  MIC: > 200 µg/mL
Human alphaherpesvirus 2 [16]
  MIC: 0.2 µg/mL (≈ 0.3 µM)
Vaccinia virus [17]
  MIC: > 200 µg/mL
Oryctolagus cuniculus
  MCC: 400 µg/mL
Oryctolagus cuniculus; [31]
  MCC: 400 µg/mL
Human alphaherpesvirus 1 [18]
  MIC: 0.7 µg/mL (≈ 1.05 µM)
Mus musculus [19]
  Mean day appearance of lesions: 23.6
Human alphaherpesvirus 2 [20]
  MIC: 0.3 µg/mL (≈ 0.45 µM)
Human alphaherpesvirus 2 [21]
  MIC: 0.4 µg/mL (≈ 0.6 µM)
Human alphaherpesvirus 2 [22]
  MIC: 0.4 µg/mL (≈ 0.6 µM)
Human alphaherpesvirus 1 [23]
  MIC: 0.4 µg/mL (≈ 0.6 µM)

## O=c1[nH]c(=O)n([C@H]2C[C@H](O)[C@@H](CO)O2)cc1/C=C/Br [BRIVUDINE]
Human alphaherpesvirus 1 [3]
  MIC: 300 µg/mL (≈ 901 µM)
Mus musculus [4]
  Mean day appearance of lesions: 10.8
Human alphaherpesvirus 1 [5]
  MIC: 0.02 µg/mL (≈ 0.06 µM)
Mus musculus [6]
  Mean day appearance of lesions: 8.8
Mus musculus [24]
  Mean day appearance of lesions: 9.4
Human alphaherpesvirus 1 [8]
  MIC: 0.02 µg/mL (≈ 0.06 µM)
Human alphaherpesvirus 1 [10]
  MIC: 0.02 µg/mL (≈ 0.06 µM)
Human alphaherpesvirus 2 [25]
  MIC: 4 µg/mL (≈ 12 µM)
[26]
  MIC: > 400 µg/mL
Oryctolagus cuniculus; [31]
  MCC: > 400 µg/mL
Mus musculus [27]
  Mean day appearance of lesions: 6.2
Mus musculus [19]
  Mean day appearance of lesions: 9.7
Human alphaherpesvirus 2 [21]
  MIC: 150 µg/mL (≈ 450 µM)
Vaccinia virus [28]
  MIC: 7 µg/mL (≈ 21 µM)
Human alphaherpesvirus 2 [22]
  MIC: 40 µg/mL (≈ 120 µM)
Human alphaherpesvirus 1 [29]
  MIC: 200 µg/mL (≈ 600 µM)
Mus musculus [30]
  Mean day appearance of lesions: 9.4

From ChEMBL document CHEMBL1124765, “Synthesis and biological properties of novel phosphotriesters: a new approach to the introduction of biologically active nucleotides into cells” (J Med Chem, 1990)
